Data from ChEMBL document CHEMBL1124110, “Synthesis and pharmacological evaluation of 5,6-exo-epoxy-7-oxabicyclo[2.2.1]heptane derivatives” (J Med Chem, 1988).
pIC50: −log10 of the molar value.

Key:
Assay type in all cases: functional
Cavia porcellus [1] = assay: Percent inhibition of increase in pulmonary resistance was measured on arachidonic acid induced bronchoconstriction in the anesthetized guinea pig after 10 min
Method in brief: (§1)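 Anesthetized guinea pigs received the test agent at 1 mg/kg iv. Arachidonic acid (0.5 mg/kg iv) injections were given as challenge. Rises in pulmonary resistance were recorded, and percent inhibition was scored at 3, 10 and 30 min. Values are mean ± SEM, n = 3–5 animals.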

Cavia porcellus [2] = assay: Percent inhibition of increase in pulmonary resistance was measured on arachidonic acid induced bronchoconstriction in the anesthetized guinea pig after 30 min; method in brief: as §1
Homo sapiens = organism: Homo sapiens; assay: Inhibition of platelet aggregation induced by arachidonic acid(AA) in human platelet-rich plasma; details: read-out: I50
Method in brief: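 Human platelet-rich plasma; aggregation triggered by arachidonic acid. Potency is expressed as the I50 (concentration giving 50% inhibition), reported as mean ± SEM or as mean ± range when n = 2.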

Cavia porcellus [3] = assay: Percent inhibition of increase in pulmonary resistance was measured on arachidonic acid induced bronchoconstriction in the anesthetized guinea pig after 3 min; method in brief: as §1

Row | SMILES | Inhibition (Cavia porcellus [1]) | Inhibition (Cavia porcellus [2]) | pIC50 (Homo sapiens) | Inhibition (Cavia porcellus [3])
1 | O=C(O)CCC/C=C\CC1C(/C=C/[C@@H](O)CCc2ccc(O)cc2)C2OC1C1OC21 (some centres not stated) | 83% | 46% | 6.57 | 90%
2 | COc1ccc2c(c1)c(CC(=O)O)c(C)n2C(=O)c1ccc(Cl)cc1 [INDOMETHACIN] |  |  | 5.22 | 
3 | O=C(O)CCC/C=C\CC1C(/C=C/[C@@H](O)CCc2ccccc2)C2OC1C1OC21 (some centres not stated) |  |  | 5.80 | 
4 | CCCCC[C@H](O)/C=C/C1C(C/C=C\CCCC(=O)O)C2OC1C1OC21 (some centres not stated) |  |  | 4.82 | 
5 | O=C(O)CCC/C=C\CC1C(/C=C/[C@H](O)C2CCCCC2)C2OC1C1OC21 (some centres not stated) |  |  | 4.77 | 
6 | CC1([C@H](O)/C=C/C2C(C/C=C\CCCC(=O)O)C3OC2C2OC32)CCCCC1 (some centres not stated) | 67% | 22% | 6.28 | 85%
7 | O=C(O)CCC/C=C\C[C@@H]1[C@H](CNNC(=O)Nc2ccccc2)[C@H]2CC[C@H]1O2 | 98% | 96% | 7.70 | 97%
8 | O=C(O)COc1ccc(CCNS(=O)(=O)c2ccccc2)cc1 [SULOTROBAN] | 82% | 40% | 4.41 | 89%
9 | CCCCC(C)(C)[C@H](O)/C=C/C1C(C/C=C\CCCC(=O)O)C2OC1C1OC21 (some centres not stated) |  |  | 5.66 | 
10 | O=C(O)CCC/C=C\CC1C(/C=C/[C@@H](O)C2CCCCC2)C2OC1C1OC21 (some centres not stated) |  |  | 5.28 | 
